Values after ≈ are worked out from the molar mass of the structure shown.
Tests used:
Caco-2 = assay: Apparent permeability of the compound in human Caco2 cells; type: ADME, cell-based
[1] = Aqueous solubility of the compound at pH 7.4 after 4 hrs; type: physicochemical; settings: buffer, pH 7.4, 4 h
[2] = Aqueous solubility of the compound at pH 2.0 after 4 hrs; type: physicochemical; settings: for solubility: buffer, pH 2, 4 h; for solubility at 4 h: aqueous, pH 2
[3] = Cytotoxicity against human TZM-bl cells after 4 days by XTT assay; type: cell-based; settings: 96 h
Outline: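 TZM-bl cells (5 × 10^5/mL) exposed to graded compound concentrations at 37 °C for 4 days. XTT (1 mg/mL) with 0.02 μM PMS added, and absorbance at 450 nm read after 4 h.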

[4] = system: Human immunodeficiency virus 1; assay: Antiviral activity against HIV-1 NL4-3 infected in human TZM-bl cells assessed as inhibition of viral replication after 2 days by luciferase reporter gene based luminescence assay; type: functional, organism-based; settings: Human immunodeficiency virus 1, NL4-3, TZM-bl, 48 h
Outline: (§1)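 Single-round infection of TZM-bl cells with 200 TCID50 virus (NL4-3 for wild type) in the presence of graded compound concentrations. Luciferase luminescence was read two days after infection. Run at least in triplicate; mean ± SD reported.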

Liver microsomes [5] = assay: Half life in human liver microsomes at 1 uM; type: ADME, Microsome
Outline: (§2)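 Compound at 1 μM final in 0.1 M potassium phosphate pH 7.4 with 0.1 mg/mL human liver microsomes and 5 mM MgCl2, 37 °C. Started with NADPH (1.0 mM final) and quenched with ice-cold ACN at 0, 5, 15, 30, 60 min; duplicate.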

[6] = Selectivity index, ratio of CC50 for human TZM-bl cells to EC50 for HIV-1NL4-3; type: toxicity, cell-based; settings: read-out: Ratio CC50/EC50
Liver microsomes [7] = assay: Intrinsic clearance in human liver microsomes at 1 uM; type: ADME, Microsome; outline: as §2
[8] = system: Human immunodeficiency virus 1; assay: Ratio of EC50 for multidrug-resistant HIV-1 RTMDR to EC50 for wild type HIV-1 NL4-3; type: functional
[9] = system: Human immunodeficiency virus 1; assay: Ratio of EC50 for HIV-1 harboring reverse transcriptase E138K mutant to EC50 for wild type HIV-1 NL4-3; type: functional
[10] = system: Human immunodeficiency virus 1; assay: Ratio of EC50 for HIV-1 harboring reverse transcriptase K101E mutant to EC50 for wild type HIV-1 NL4-3; type: functional
[11] = system: Human immunodeficiency virus 1; assay: Antiviral activity against HIV-1 harboring reverse transcriptase E138K mutant infected in human TZM-bl cells assessed as inhibition of viral replication after 2 days by luciferase reporter gene based luminescence assay; type: functional, organism-based; settings: Human immunodeficiency virus 1, TZM-bl, 48 h; outline: as §1
[12] = system: Human immunodeficiency virus 1; assay: Antiviral activity against multidrug-resistant HIV-1 RTMDR infected in human TZM-bl cells assessed as inhibition of viral replication after 2 days by luciferase reporter gene based luminescence assay; type: functional, organism-based; settings: Human immunodeficiency virus 1, RTMDR, 48 h; outline: as §1
[13] = system: Human immunodeficiency virus 1; assay: Antiviral activity against HIV-1 harboring reverse transcriptase K101E mutant infected in human TZM-bl cells assessed as inhibition of viral replication after 2 days by luciferase reporter gene based luminescence assay; type: functional, organism-based; settings: Human immunodeficiency virus 1, TZM-bl, 48 h
Outline: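 Single-round infection of TZM-bl cells with 200 TCID50 virus (NL4-3 for wild type) in the presence of graded compound concentrations. Luciferase luminescence was read two days after infection. […] Run at least in triplicate; mean ± SD reported.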

Row | SMILES | solubility [1] | solubility [2] | CC50 [3] | EC50 [4] | t1/2 (Liver microsomes [5]) | selectivity ratio [6] | intrinsic clearance (CLint) (Liver microsomes [7]) | further results
1 | Cc1cc(/C=C/C#N)cc(C)c1Oc1cc(Nc2ccc(C#N)cc2)c(N)cc1[N+](=O)[O-] | 0.29 µg/mL (≈ 0.682 µM) | 0.29 µg/mL (≈ 0.682 µM) | > 24400 nM | 0.63 nM | 47.8 min | – | – | Papp (Caco-2): < 2 ×10⁻⁶ cm/s
2 | COC(=O)c1cc(N)c(Nc2ccc(C#N)cc2)cc1Oc1c(C)cc(/C=C/C#N)cc1C | – | – | > 22800 nM | – | 283 min | > 8320 | 20 µL/min/mg | –
3 | Cc1cc(/C=C/C#N)cc(C)c1Oc1cc(Nc2ccc(C#N)cc2)c(N)cc1C(=O)O | – | – | – | – | – | 65 | – | –
4 | Cc1cc(/C=C/C#N)cc(C)c1Oc1cc(Nc2ccc(C#N)cc2)c(N)cc1C(N)=O | – | – | > 23600 nM | – | – | > 27100 | – | Ratio EC50 [8]: 2.1; Ratio EC50 [9]: 10.3; Ratio EC50 [10]: 9.5; EC50 [11]: 9 nM; EC50 [12]: 1.8 nM; EC50 [13]: 8.3 nM; solubility at 4 h [2]: 2.09 µg/mL (≈ 4.94 µM)
5 | CNC(=O)c1cc(N)c(Nc2ccc(C#N)cc2)cc1Oc1c(C)cc(/C=C/C#N)cc1C | – | – | > 9200 nM | – | 44.8 min | > 1610 | 150 µL/min/mg | –
6 | Cc1cc(/C=C/C#N)cc(C)c1Oc1cc(Nc2ccc(C#N)cc2)c(N)cc1CO | – | – | – | – | – | 30800 | – | Ratio EC50 [8]: 0.7; Ratio EC50 [9]: 7.4; Ratio EC50 [10]: 6.4; EC50 [11]: 3.9 nM; EC50 [12]: 0.4 nM; EC50 [13]: 3.4 nM; solubility at 4 h [2]: 20.9 µg/mL (≈ 50.9 µM)
7 | Cc1cc(CO)cc(C)c1Oc1cc(Nc2ccc(C#N)cc2)c(N)cc1CO | – | – | 15900 nM | 10 nM | – | 1590 | – | –
8 | CNC(=O)c1cc2ncn(-c3ccc(C#N)cc3)c2cc1Oc1c(C)cc(/C=C/C#N)cc1C | – | – | > 890000 nM | > 220 nM | – | – | – | –
9 | CNC(=O)c1cc2ncn(-c3ccc(C#N)cc3)c2cc1Oc1c(C)cc(CCC#N)cc1C | – | – | > 890000 nM | > 220 nM | – | – | – | –
10 | CC(=O)/C=C/c1cc(C)c(Oc2cc(Nc3ccc(C#N)cc3)c(N)cc2C(F)(F)F)c(C)c1 | – | – | > 8600 nM | 10.9 nM | – | > 789 | – | –
11 | CC(=O)CCc1cc(C)c(Oc2cc(Nc3ccc(C#N)cc3)c(N)cc2C(F)(F)F)c(C)c1 | 0.16 µg/mL (≈ 0.342 µM) | 0.28 µg/mL (≈ 0.599 µM) | 11100 nM | 6.85 nM | – | 1620 | – | –
12 | Cc1cc(C#N)cc(C)c1Oc1cc(Nc2ccc(C#N)cc2)c(N)cc1C(F)(F)F | 0.26 µg/mL (≈ 0.616 µM) | 0.96 µg/mL (≈ 2.27 µM) | 13300 nM | 3.79 nM | – | 3510 | – | –
13 | Cc1cc(N)cc(C)c1Oc1cc(Nc2ccc(C#N)cc2)c(N)cc1C(F)(F)F | – | – | 15800 nM | 13.8 nM | – | 1140 | – | –
14 | Cc1cc(/C=C/C#N)cc(C)c1Oc1cc(Nc2ccc(C#N)cc2)c(N)cc1C(F)(F)F | 0.24 µg/mL (≈ 0.535 µM) | 0.42 µg/mL (≈ 0.937 µM) | 15000 nM | 9.38 nM | 45 min | 1600 | 150 µL/min/mg | –
15 | Cc1cc(CCC#N)cc(C)c1Oc1cc(Nc2ccc(C#N)cc2)c(N)cc1C(F)(F)F | 0.24 µg/mL (≈ 0.533 µM) | – | > 7100 nM | 1.13 nM | 55.7 min | – | 120 µL/min/mg | –
16 | Cc1cc(/C=C/C#N)cc(C)c1Oc1cc(Nc2ccc(C#N)cc2)c(N)cc1S(N)(=O)=O | – | – | > 21800 nM | 93.7 nM | – | > 233 | – | –
17 | Cc1cc(CCC#N)cc(C)c1Oc1cc(Nc2ccc(C#N)cc2)c(N)cc1S(N)(=O)=O | – | – | 11100 nM | 380 nM | – | 29.2 | – | –
18 | COC(=O)c1cc(N)c(Nc2ccc(C#N)cc2)cc1Oc1c(C)cc(CCC#N)cc1C | 1.21 µg/mL (≈ 2.75 µM) | 21.8 µg/mL (≈ 49.5 µM) | > 22700 nM | 4.32 nM | 186 min | > 5260 | 40 µL/min/mg | Ratio EC50 [8]: 0.9; Ratio EC50 [9]: 1.7; Ratio EC50 [10]: 3.2; EC50 [11]: 7.5 nM; EC50 [12]: 4.1 nM; EC50 [13]: 14 nM
19 | Cc1cc(CCC#N)cc(C)c1Oc1cc(Nc2ccc(C#N)cc2)c(N)cc1C(=O)O | – | – | 14300 nM | 96 nM | – | 149 | – | –
20 | Cc1cc(CCC#N)cc(C)c1Oc1cc(Nc2ccc(C#N)cc2)c(N)cc1C(N)=O | 0.06 µg/mL (≈ 0.141 µM) | 9.11 µg/mL (≈ 21.4 µM) | > 9400 nM | 1.39 nM | 42 min | > 6760 | 160 µL/min/mg | –
21 | CNC(=O)c1cc(N)c(Nc2ccc(C#N)cc2)cc1Oc1c(C)cc(CCC#N)cc1C | 8.28 µg/mL (≈ 18.8 µM) | 44.7 µg/mL (≈ 102 µM) | > 9100 nM | 2.73 nM | 55.7 min | > 3330 | 120 µL/min/mg | Ratio EC50 [8]: 2.9; Ratio EC50 [9]: 3.7; Ratio EC50 [10]: 5.1; EC50 [11]: 10 nM; EC50 [12]: 8 nM; EC50 [13]: 14 nM
22 | Cc1cc(CCC#N)cc(C)c1Oc1cc(Nc2ccc(C#N)cc2)c(N)cc1C(=O)NN | – | – | > 22700 nM | 19.1 nM | – | > 1190 | – | –
23 | Cc1cc(CCC#N)cc(C)c1Oc1cc(Nc2ccc(C#N)cc2)c(N)cc1CO | 18.8 µg/mL (≈ 45.6 µM) | 89.8 µg/mL (≈ 218 µM) | > 23800 nM | 0.39 nM | 20.9 min | > 61000 | 330 µL/min/mg | Ratio EC50 [8]: 4.6; Ratio EC50 [9]: 7.4; Ratio EC50 [10]: 8.7; EC50 [11]: 2.9 nM; EC50 [12]: 1.8 nM; EC50 [13]: 3.4 nM
24 | Cc1cc(CCC#N)cc(C)c1Oc1cc(Nc2ccc(C#N)cc2)c(N)cc1N | – | – | > 25000 nM | 7.3 nM | – | > 3420 | – | –
25 | Cc1cc(C#N)cc(C)c1Oc1nc(Nc2ccc(C#N)cc2)nc(N)c1Br [ETRAVIRINE] | – | – | – | 1.51 nM | – | – | – | –

Reference: ChEMBL document CHEMBL2163272, “Design, synthesis, and preclinical evaluations of novel 4-substituted 1,5-diarylanilines as potent HIV-1 non-nucleoside reverse transcriptase inhibitor (NNRTI) drug candidates” (J Med Chem, 2012)
